The full list was thinned out, with hits kept by preference.
HUVEC prolif 384 = human endothelial cell proliferation inhibition. HUVEC proliferation, CellTiter-Glo luminescence, 72 h; active compounds read low. viability, % at 10 µM (by protocol). actives 1.1% (n = 86,000);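 active = viability at or below 30%; inactive = viability above 30%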;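 note: 100% = median luminescence of DMSO-only cell control wells on each plate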
bCat KO growth = beta-catenin-lacking colon tumor cell growth suppression. actives 1.5% (n = 140,000). viability, % at 10 µM. HCT116 beta-catenin knockout viability, CellTiter-Glo, 60 h; active compounds read low;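 active = viability at or under a set limit, the compound median less 4 SD, cut at about 6% in these data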;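 note: 0% = Hyamine 1622 control at 20 µM and 100% = untreated cell control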
Fibroblast inh = blocks proliferation of human lung fibroblasts. LL 47 human lung fibroblast viability, ATP luminescence; active compounds read low. viability, % at 10 µM. actives 1.1% (n = 85,000);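 active = viability at or below 50% in the single dose screen; inactive = viability above 50%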;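 note: compound exposure lasted 72 h before the ATP readout; 100% = median luminescence of untreated cell-only wells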
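Assay system: human lung fibroblast line LL 47, low passage. Input: 1,150 fibroblasts seeded per well. Times: overnight cell rest, 72 h compound treatment at 37 °C. Evaluation: % viability of median cell-only signal. Technique: luminescent ATP detection, CellTiter-Glo. Control set: cell-only wells, no compound.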
H69AR growth 86K = blocks growth of human H69AR lung tumor cells. viability, % at 10 µM. actives 6% (n = 85,000). AID 598. H69AR lung tumor viability, ATP luminescence, 72 h; active compounds read low;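 active = viability at or below 40%; inactive = viability above 40%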;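 note: multidrug resistant small cell line overexpressing MRP-1 efflux transporter; 100% = mean luminescence of untreated control wells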
HCT116 PTEN-null = growth suppressors of cells with PTEN tumor suppressor deletion; viability, % at 10 µM; actives 1.2% (n = 140,000); HCT116 PTEN-null viability, CellTiter-Glo, 60 h; active compounds read low;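 active = viability at or below a set limit, 4 SD under the median of all tested compounds, cut at about 3.7% in these data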;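 note: PTEN knockout HCT116 line with beta catenin targeted HCT116 as companion control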
Active calls of the source: *; x = not tested or not shown.

SMILES	HUVEC prolif 384	bCat KO growth	Fibroblast inh	H69AR growth 86K	HCT116 PTEN-null
Cn1c(=O)c2c(ncn2CC(=O)Nc2cc(Cl)c(Cl)cc2Cl)n(C)c1=O	91	x	84	90	x
O=C(c1ccccc1)c1nn(-c2ccc(Cl)cc2)c(=O)cc1C(F)(F)F	x	2.2*	x	x	1.7*
COc1ccc(S(=O)(=O)NCC(=O)N(CC(=O)NCC2CCCO2)c2cc(C)ccc2C)cc1 (stereo not drawn)	105	104	95	37*	120
COc1cc(C(=O)N2CCCN(c3nc4cc(C)ccc4cc3C#N)CC2)cc(OC)c1OC	88	x	87	9.8*	x
Cn1c(C(C#N)C(=O)c2ccco2)nc2ccccc21 (stereo not drawn)	89	74	80	33*	73
Cc1nc2ccc(Cl)cc2nc(C)/c1=N\O	87	98	91	5.6*	100
CCc1ccc(S(=O)(=O)/N=C2/C=C(Sc3ncn[nH]3)C(=O)c3ccccc32)cc1	x	2.5*	x	x	3.4*
CC(=O)c1cnc2nc(C(F)(F)F)nn2c1C	97	94	108	100	97
CC(C)c1ccc2c(c1)[C@H]1OCC[C@H]1[C@@H](c1cccs1)N2	x	17	x	x	18
COc1ccc(C(=O)Cn2c(C(=O)/C=C/c3ccccc3)nc3ccccc32)cc1	x	2.4*	x	x	3.7*
COc1ccc(-n2nc(C(=O)NCC(=O)NCc3ccco3)c3ccccc3c2=O)cc1	91	91	103	101	98
N#Cc1cc2sc3nc4ccccc4n3c2cc1C#N	81	102	94	85	105
Cc1ccc2c(c1)nnn2C1CCN(S(C)(=O)=O)CC1	98	99	100	100	95
Cc1ccc(-c2nc(NCCN3CCOCC3)c3ccccc3n2)cc1	77	12	84	45	17
CC(=O)C1=C(O)C(=O)N(CCCn2ccnc2)C1c1ccc(C)cc1 (stereo not drawn)	x	93	x	x	98
COc1ccc2c(c1)c(=O)oc1cc(OCC(=O)N3CCc4ccccc4C3)ccc12	56	90	97	29*	84
O=C(O/N=C\c1ccc(N2CCCCC2)c([N+](=O)[O-])c1)c1ccc(Cl)cc1Cl	x	95	x	x	91
C/C(CC1CC2=C(CC1(C)C)C(C)(C)CCC2)=N\NC(N)=S (stereo not drawn)	36	9	95	23*	28
COc1ccc(NC(=O)Cn2cnc3c(cnn3-c3ccc(C)c(C)c3)c2=O)c(OC)c1	56	44	94	8.3*	11
CCc1cccc(CC)c1NC(=O)COC(=O)c1cccc(S(=O)(=O)N2CCc3ccccc3C2)c1	x	72	x	x	69
Cc1ccc(S(=O)(=O)N2CCCCC2)cc1NS(=O)(=O)c1cccc(C(=O)O)c1	x	94	x	x	97
COc1ccc2ccccc2c1C(=O)/C=C\c1ccoc1	x	62	x	x	63
Cn1c(C(=O)Nc2ccc3c(c2)OCCO3)cc2c(=O)n(C)c3ccccc3c21	50	66	104	21*	58
CCOC(=O)c1c(NC(=O)COc2ncnc3sccc23)sc2c1CCC2	20*	84	81	55	90
COc1cc(/C=N/n2nnnc2Nc2ccccc2)cc(OC)c1OC	x	87	x	x	72
SMILES	HUVEC prolif 384	bCat KO growth	Fibroblast inh	H69AR growth 86K	HCT116 PTEN-null
COc1ccc(C(=O)CSc2nc3nc(C)cc(C)c3c(=O)[nH]2)cc1OC	99	x	106	97	x
Clc1ccccc1-c1ccc(/C=N/n2cnnc2)o1	33	105	90	88	116
O=C(N/N=C/c1cccs1)C1COc2ccccc2O1 (stereo not drawn)	69	81	95	24*	79
CCCC(=O)Nc1cccc(-c2nc3cc(C)c(C)cc3o2)c1	49	95	111	14*	98
FC(F)(F)c1cc(-c2ccco2)nc(-n2cnc3ccccc32)n1	82	85	95	25*	73
Cc1sc2nc(CSc3nc4ccccc4c(=O)n3CCCN3CCOCC3)[nH]c(=O)c2c1C	60	42	86	9.8*	32
Cc1ccc(S(=O)(=O)Nc2cccc3ncccc23)s1	x	1.5*	x	x	1.5*
CCCN1Cc2cccc(C(=O)Nc3ccc(N4CCN(CC)CC4)cc3)c2C1=O	84	x	103	22*	x
O=C(O)CC1CCC(=C(Cl)Cl)C1 (stereo not drawn)	81	7	86	1.3*	6
O=C(COC(=O)c1cc[n+]([O-])cc1)Nc1ccc(F)c([N+](=O)[O-])c1	x	89	x	x	92
CCN1CCc2c(OCC(=O)N3N=C(c4cccs4)CC3c3ccc(F)cc3)cccc2C1=O (stereo not drawn)	x	94	x	x	97
CCCCCC(=O)N/N=C(\C)c1ccccn1	x	4.3*	x	x	5
O=C(O)CCN1C(=O)C(=C2CCCCCC2)SC1=S	86	97	102	90	95
O=c1c(C(c2nnnn2C2CCCCC2)N2CCCCC2)coc2ccc(Cl)cc12 (stereo not drawn)	64	89	94	18*	81
O=C(NCc1ccco1)c1cc2n(n1)C(C(F)(F)F)CC(c1ccc(Br)cc1)N2 (stereo not drawn)	68	94	93	94	91
CCCCNc1ncnc2c1cnn2-c1ccc(C)cc1C	97	88	92	37*	98
CN1CCN(c2ccc(NC(=O)Cc3ccccc3)cc2)CC1	91	103	103	95	113
O=C(Nc1ccc(Cl)cc1)N1CCCN(Cc2ccc(F)cc2)C1	66	0.6*	29*	39*	0.7*
Cc1cc(C(=O)Nc2sc3c(c2C#N)CCC3)no1	68	60	99	22*	54
COc1ccc(N2C(=O)CC(Sc3ncn[nH]3)C2=O)c(OC)c1 (stereo not drawn)	89	94	87	1.6*	105
COc1ccc(OC)c(N=c2ssnc2Cl)c1	x	97	x	x	94
CCN1C(=O)/C(=C/N(C(C)=O)c2ccccc2)N(c2ccccc2)C1=S	80	34	68	16*	31
O=C(Nc1ccc(C(F)(F)F)cc1)c1cc(S(=O)(=O)NCC2COc3ccccc3O2)ccc1F (stereo not drawn)	x	58	x	x	55
C=CCn1c(C)cc(C(=O)CSc2nnc(NCc3ccccc3)s2)c1C	58	21	53	25*	37
O=C(O)CCS(=O)(=O)c1nc(-c2cccs2)cc(C(F)(F)F)n1	93	94	92	33*	103
Cc1ccc(-c2nc3cnccn3c2Nc2ccc3c(c2)OCCO3)o1	96	93	98	65	100
CC(=O)NC(CCS(C)(=O)=O)C(=O)Nc1ccc(Oc2ccccc2)cc1 (stereo not drawn)	110	99	99	91	108
CCOC(=O)C1=C(CC)Nc2ccccc2N=C1NC(=O)Cn1cnc2ccccc2c1=O	100	79	103	97	74
COC(=O)c1ccc(-c2nc3ccc(C)cc3o2)cc1	66	11	97	26*	10
NS(=O)(=O)c1ccc(CCNC(=O)COC(=O)C2CCCN2C(=O)c2cccs2)cc1 (stereo not drawn)	94	93	97	102	94
